Activity calls are given as the source filed them. The rule behind the calls is not given here.
Assays:
[1] = Half life in rat at 3 mg/kg, po; type: ADME, organism-based; set-up: dose 3 mg/kg, route oral; conditions: in vivo
[2] = biological target: T1, Muscarinic acetylcholine receptor M1 (Homo sapiens, UniProt P11229); test: Agonist activity at human muscarinic M1 receptor expressed in CHO cells assessed as intracellular calcium mobilization after 10 to 15 mins by FLIPR assay; type: functional, cell-based
T1 sequence (P11229 whole entry): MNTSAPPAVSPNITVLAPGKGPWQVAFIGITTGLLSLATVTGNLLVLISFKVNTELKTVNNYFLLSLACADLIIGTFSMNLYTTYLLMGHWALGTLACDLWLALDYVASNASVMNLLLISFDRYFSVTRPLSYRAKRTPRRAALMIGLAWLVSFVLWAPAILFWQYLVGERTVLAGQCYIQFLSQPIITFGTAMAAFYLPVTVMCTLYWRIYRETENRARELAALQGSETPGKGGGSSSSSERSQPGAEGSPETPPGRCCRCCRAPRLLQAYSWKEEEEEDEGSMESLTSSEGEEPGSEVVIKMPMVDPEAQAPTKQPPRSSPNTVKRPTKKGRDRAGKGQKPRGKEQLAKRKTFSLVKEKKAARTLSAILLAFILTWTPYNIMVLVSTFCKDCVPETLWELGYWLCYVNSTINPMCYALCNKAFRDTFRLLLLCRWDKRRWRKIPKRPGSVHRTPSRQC
Outline: (§1)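 Human M1 mAChR stably expressed in CHO cells; agonist-induced intracellular Ca2+ mobilization read by fluorometric imaging plate reader (FLIPR).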

[3] = biological target: T2, Muscarinic acetylcholine receptor M1 (Homo sapiens) (UniProt P11229); test: Intrinsic activity at human muscarinic M1 receptor expressed in CHO cells assessed as intracellular calcium mobilization after 10 to 15 mins by FLIPR assay; type: functional, cell-based; outline: as §1
T2 sequence (whole entry): T1 sequence (P11229 whole entry)

[4] = biological target: Voltage-gated inwardly rectifying potassium channel KCNH2 (Homo sapiens, UniProt Q12809); test: Binding affinity to human ERG
[5] = biological target: T3, Muscarinic acetylcholine receptor M3 (Homo sapiens, UniProt P20309); test: Agonist activity at human muscarinic M3 receptor expressed in CHO cells assessed as intracellular calcium mobilization after 10 to 15 mins by FLIPR assay; type: functional, cell-based
Target sequence in this assay (P20309 whole entry): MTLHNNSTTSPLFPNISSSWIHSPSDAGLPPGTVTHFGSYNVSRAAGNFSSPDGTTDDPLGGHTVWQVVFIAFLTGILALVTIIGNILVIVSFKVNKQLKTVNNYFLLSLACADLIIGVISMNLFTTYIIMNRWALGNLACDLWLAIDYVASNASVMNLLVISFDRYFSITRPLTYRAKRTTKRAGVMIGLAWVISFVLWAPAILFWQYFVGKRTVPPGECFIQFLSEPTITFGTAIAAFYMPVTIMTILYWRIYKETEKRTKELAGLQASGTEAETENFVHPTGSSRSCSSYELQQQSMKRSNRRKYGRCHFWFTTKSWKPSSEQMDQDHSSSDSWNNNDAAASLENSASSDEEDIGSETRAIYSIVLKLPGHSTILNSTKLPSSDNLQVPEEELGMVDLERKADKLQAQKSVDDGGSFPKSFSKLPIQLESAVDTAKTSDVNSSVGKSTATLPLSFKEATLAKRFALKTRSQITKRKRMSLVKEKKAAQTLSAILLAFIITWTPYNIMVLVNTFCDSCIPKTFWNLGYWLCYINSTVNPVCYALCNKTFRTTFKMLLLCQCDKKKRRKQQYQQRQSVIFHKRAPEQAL

[6] = biological target: T4, Muscarinic acetylcholine receptor M2 (Homo sapiens) (UniProt P08172); test: Intrinsic activity at human muscarinic M2 receptor expressed in CHO cells coexpressing Galpha16 subunit assessed as intracellular calcium mobilization after 10 to 15 mins by FLIPR assay; type: functional, cell-based
T4 sequence (whole entry): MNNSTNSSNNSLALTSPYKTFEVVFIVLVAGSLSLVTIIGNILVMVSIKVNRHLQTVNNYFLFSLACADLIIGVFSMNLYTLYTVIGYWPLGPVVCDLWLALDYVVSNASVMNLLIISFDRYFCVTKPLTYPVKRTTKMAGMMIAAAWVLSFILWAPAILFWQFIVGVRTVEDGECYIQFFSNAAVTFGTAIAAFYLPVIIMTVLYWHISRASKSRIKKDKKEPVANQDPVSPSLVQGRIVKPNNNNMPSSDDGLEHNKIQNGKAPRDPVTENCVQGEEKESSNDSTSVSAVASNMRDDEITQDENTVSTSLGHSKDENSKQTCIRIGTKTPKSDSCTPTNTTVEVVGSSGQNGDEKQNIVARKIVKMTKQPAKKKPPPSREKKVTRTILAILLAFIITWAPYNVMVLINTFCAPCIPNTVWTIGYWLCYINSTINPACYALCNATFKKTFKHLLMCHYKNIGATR

[7] = biological target: T5, Muscarinic acetylcholine receptor M4 (Homo sapiens) (UniProt P08173); test: Intrinsic activity at human muscarinic M4 receptor expressed in CHO cells coexpressing Galpha16 subunit assessed as intracellular calcium mobilization after 10 to 15 mins by FLIPR assay; type: functional, cell-based
T5 sequence (whole entry): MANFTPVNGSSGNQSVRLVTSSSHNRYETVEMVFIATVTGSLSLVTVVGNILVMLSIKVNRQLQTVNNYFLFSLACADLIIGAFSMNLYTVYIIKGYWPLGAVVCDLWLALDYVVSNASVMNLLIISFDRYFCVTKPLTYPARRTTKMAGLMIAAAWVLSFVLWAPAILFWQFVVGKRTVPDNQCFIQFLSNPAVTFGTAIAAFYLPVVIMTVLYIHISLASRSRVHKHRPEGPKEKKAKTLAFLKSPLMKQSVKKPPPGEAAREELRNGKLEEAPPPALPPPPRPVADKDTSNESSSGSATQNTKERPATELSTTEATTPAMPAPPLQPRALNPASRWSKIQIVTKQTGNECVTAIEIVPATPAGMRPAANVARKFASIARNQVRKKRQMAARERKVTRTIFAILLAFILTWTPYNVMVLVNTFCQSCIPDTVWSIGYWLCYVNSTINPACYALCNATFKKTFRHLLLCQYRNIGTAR

[8] = biological target: T6, Muscarinic acetylcholine receptor M4 (Homo sapiens, UniProt P08173); test: Agonist activity at human muscarinic M4 receptor expressed in CHO cells coexpressing Galpha16 subunit assessed as intracellular calcium mobilization after 10 to 15 mins by FLIPR assay; type: functional, cell-based
T6 sequence (P08173 whole entry): T5 sequence (whole entry)

[9] = biological target: T3, Muscarinic acetylcholine receptor M3; test: Intrinsic activity at human muscarinic M3 receptor expressed in CHO cells assessed as intracellular calcium mobilization after 10 to 15 mins by FLIPR assay; type: functional, cell-based
Target sequence in this assay (P20309 whole entry, looked up): as the sequence (P20309 whole entry) above

[10] = biological target: T7, Muscarinic acetylcholine receptor M2 (Homo sapiens, UniProt P08172); test: Agonist activity at human muscarinic M2 receptor expressed in CHO cells coexpressing Galpha16 subunit assessed as intracellular calcium mobilization after 10 to 15 mins by FLIPR assay; type: functional, cell-based
T7 sequence (P08172 whole entry): T4 sequence (whole entry)

[11] = Ratio of drug level in brain to blood in rat at 3 mg/kg, po; type: ADME, organism-based; set-up: dose 3 mg/kg, route oral
[12] = biological target: 5-hydroxytryptamine receptor 2A (Homo sapiens, UniProt P28223); test: Binding affinity to 5HT2A receptor
D(3) dopamine receptor = D(3) dopamine receptor (Homo sapiens, UniProt P35462); test: Binding affinity to dopamine D3 receptor
D(2) dopamine receptor = D(2) dopamine receptor (Homo sapiens, UniProt P14416); test: Binding affinity to dopamine D2 receptor
[13] = biological target: T8, 5-hydroxytryptamine receptor 1A (Homo sapiens, UniProt P08908); test: Activity at 5HT1A receptor
T8 sequence (P08908 whole entry): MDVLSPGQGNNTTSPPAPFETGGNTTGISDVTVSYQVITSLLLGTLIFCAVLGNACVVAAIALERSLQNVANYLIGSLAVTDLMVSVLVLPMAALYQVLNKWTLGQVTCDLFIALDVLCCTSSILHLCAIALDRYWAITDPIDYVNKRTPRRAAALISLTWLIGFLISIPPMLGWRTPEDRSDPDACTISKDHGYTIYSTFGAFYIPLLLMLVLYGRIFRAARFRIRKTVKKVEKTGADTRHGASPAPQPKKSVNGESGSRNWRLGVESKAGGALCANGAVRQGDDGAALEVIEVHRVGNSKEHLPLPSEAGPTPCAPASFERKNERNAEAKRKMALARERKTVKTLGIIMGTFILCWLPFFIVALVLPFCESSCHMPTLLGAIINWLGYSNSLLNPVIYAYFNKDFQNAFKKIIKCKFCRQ

Liver microsomes = test: Intrinsic clearance in human liver microsomes; type: ADME, Microsome
[14] = Blood clearance in rat at 1 mg/kg, iv; type: ADME, organism-based; set-up: dose 1 mg/kg, route intravenous
[15] = biological target: T9, Muscarinic acetylcholine receptor M5 (Homo sapiens, UniProt P08912); test: Agonist activity at human muscarinic M5 receptor expressed in CHO cells assessed as intracellular calcium mobilization after 10 to 15 mins by FLIPR assay; type: functional, cell-based
T9 sequence (P08912 whole entry): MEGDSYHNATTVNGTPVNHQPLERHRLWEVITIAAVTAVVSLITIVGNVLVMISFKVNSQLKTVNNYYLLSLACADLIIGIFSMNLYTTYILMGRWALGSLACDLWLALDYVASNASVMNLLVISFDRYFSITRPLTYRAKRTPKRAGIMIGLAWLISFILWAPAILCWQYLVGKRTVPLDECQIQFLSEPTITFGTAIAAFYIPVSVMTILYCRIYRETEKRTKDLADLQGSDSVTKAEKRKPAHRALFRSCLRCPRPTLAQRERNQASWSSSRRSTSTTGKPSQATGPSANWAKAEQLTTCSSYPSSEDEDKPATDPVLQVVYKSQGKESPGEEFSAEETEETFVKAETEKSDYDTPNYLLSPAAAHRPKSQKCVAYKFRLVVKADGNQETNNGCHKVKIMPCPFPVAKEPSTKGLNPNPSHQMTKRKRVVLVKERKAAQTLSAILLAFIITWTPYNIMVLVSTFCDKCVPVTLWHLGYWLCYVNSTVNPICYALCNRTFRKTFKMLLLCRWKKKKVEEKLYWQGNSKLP

[16] = Half life in rat at 1 mg/kg, iv; type: ADME, organism-based; set-up: dose 1 mg/kg, route intravenous; conditions: in vivo
Rattus norvegicus [17] = test: Increase in neuronal firing rate in Sprague-Dawley rat hippocampal CA1 region at 0.3 mg/kg, iv; type: functional, organism-based; set-up: dose 0.3 mg/kg
Outline: (§2)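 Rat hippocampal CA1 neuronal cell firing rate recorded after iv dosing at 0.3 or 1 mg/kg. Where used, scopolamine was given at 3 mg/kg ip […] before the iv dose. Statistics by repeated measures ANOVA.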

Rattus norvegicus [18] = test: Increase in neuronal firing rate in Sprague-Dawley rat hippocampal CA1 region at 1 mg/kg, iv pretreated with 3 mg/kg, ip mAChR antagonist scopolamine for 10 mins; type: functional, organism-based
Rattus norvegicus [19] = test: Increase in neuronal firing rate in Sprague-Dawley rat hippocampal CA1 region at 1 mg/kg, iv; type: functional; outline: as §2
Rattus norvegicus [20] = test: Antidementia activity against scopolamine-induced amnesia in Wistar rat assessed as improvement in recall latency to transfer from bright to dark compartment administered orally 2 hrs before scopolamine challenge measured after 24 hrs post training by passive avoidance test; type: functional, organism-based
Outline: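 Rat passive avoidance task with scopolamine (0.8 mg/kg) given to induce amnesia. Test agent dosed orally at 1, 3 and 10 mg/kg. Groups compared with vehicle-treated controls and with scopolamine alone.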

Sequence of Voltage-gated inwardly rectifying potassium channel KCNH2 (Q12809 whole entry): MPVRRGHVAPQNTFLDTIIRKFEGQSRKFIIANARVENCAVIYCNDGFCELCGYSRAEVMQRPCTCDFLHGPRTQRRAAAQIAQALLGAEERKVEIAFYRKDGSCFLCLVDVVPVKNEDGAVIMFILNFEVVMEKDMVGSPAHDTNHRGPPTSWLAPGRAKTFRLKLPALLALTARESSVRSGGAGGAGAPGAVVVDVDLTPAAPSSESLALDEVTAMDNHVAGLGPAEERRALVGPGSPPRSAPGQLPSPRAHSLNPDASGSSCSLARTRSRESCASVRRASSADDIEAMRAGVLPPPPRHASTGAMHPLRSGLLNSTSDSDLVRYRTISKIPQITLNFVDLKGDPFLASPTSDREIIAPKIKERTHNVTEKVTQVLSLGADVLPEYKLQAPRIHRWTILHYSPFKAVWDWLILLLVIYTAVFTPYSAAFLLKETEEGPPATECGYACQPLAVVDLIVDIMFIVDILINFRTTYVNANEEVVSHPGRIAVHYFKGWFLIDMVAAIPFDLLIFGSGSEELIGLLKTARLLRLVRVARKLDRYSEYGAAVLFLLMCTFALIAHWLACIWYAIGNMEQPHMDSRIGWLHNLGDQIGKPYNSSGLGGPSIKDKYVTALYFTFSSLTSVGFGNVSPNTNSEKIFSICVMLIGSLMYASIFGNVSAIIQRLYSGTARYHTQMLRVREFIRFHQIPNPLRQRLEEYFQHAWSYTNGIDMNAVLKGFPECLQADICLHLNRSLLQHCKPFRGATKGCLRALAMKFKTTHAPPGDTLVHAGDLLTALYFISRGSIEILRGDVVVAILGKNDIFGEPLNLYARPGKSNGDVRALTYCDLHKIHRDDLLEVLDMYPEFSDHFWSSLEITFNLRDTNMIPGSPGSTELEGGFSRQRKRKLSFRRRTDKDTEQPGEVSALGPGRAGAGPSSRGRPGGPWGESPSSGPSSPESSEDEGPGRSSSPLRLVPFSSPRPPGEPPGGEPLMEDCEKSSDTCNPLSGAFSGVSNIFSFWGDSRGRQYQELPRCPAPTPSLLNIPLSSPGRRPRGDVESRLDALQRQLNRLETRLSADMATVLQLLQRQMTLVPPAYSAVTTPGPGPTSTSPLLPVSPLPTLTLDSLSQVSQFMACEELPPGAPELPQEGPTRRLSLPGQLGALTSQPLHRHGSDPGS
Sequence of D(3) dopamine receptor (P35462 whole entry): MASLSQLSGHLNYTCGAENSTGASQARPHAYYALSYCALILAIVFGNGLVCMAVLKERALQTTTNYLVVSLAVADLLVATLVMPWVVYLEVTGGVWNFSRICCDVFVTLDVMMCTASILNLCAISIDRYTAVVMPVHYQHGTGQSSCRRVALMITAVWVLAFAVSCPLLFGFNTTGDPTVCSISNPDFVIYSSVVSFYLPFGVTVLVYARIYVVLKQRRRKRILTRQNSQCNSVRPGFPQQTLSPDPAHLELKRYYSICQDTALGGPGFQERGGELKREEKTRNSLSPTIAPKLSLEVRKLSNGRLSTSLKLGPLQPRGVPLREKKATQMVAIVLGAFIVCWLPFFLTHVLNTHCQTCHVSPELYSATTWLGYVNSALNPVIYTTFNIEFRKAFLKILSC
Sequence of 5-hydroxytryptamine receptor 2A (P28223 whole entry): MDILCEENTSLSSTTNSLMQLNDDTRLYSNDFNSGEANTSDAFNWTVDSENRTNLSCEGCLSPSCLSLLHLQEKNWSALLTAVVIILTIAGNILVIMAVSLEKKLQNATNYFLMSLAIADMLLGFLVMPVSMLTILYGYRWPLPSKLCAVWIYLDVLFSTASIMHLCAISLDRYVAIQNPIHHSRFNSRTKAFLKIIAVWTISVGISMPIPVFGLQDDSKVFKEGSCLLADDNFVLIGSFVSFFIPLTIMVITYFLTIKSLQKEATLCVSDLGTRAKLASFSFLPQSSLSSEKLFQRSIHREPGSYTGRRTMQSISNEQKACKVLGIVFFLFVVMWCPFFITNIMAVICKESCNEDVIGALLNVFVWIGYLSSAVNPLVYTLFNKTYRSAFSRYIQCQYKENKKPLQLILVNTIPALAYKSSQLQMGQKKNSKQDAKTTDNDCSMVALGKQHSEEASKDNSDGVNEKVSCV
Sequence of D(2) dopamine receptor (P14416 whole entry): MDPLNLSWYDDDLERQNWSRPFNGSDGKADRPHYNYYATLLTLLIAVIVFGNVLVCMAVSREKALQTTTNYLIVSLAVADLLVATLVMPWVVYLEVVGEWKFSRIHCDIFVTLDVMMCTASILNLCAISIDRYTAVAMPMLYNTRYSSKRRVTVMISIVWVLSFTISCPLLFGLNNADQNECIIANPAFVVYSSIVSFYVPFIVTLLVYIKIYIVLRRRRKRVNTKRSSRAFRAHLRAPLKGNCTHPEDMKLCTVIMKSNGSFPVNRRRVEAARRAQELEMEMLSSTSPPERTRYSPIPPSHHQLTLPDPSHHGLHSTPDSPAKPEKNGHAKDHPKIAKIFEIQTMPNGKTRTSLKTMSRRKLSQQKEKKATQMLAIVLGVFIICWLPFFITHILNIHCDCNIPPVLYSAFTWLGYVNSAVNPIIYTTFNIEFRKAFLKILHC

Compound | EC50 [2] [nM] | Intrinsic activity [3] [%] | IC50 [4] [nM] | EC50 [5] [nM] | Intrinsic activity [6] [%] | Intrinsic activity [7] [%] | EC50 [8] [nM] | Intrinsic activity [9] [%] | EC50 [10] [nM] | Kp [11] | further results
Cc1ccc2[nH]c(=O)n(C3CCN(C4CCOCC4)CC3)c2c1 | 5.01 | 92 | 25100 | 3980 | 71 | 68 | 631 | 72 | 631 | 0.6 | half-life [1]: 2.6 h
O=c1[nH]c2ccccc2n1C1CCN(CCCOc2ccc(F)cc2)CC1 | 398 | 86 | 79.4 | > 25100 | – | – | > 25100 | – | > 25100 | – | Ki [12]: 3.16 nM; Ki (D(3) dopamine receptor): 1.26 nM; Ki (D(2) dopamine receptor): 0.501 nM; EC50 [13]: 50.1 nM
O=c1[nH]c2ccccc2n1C1CCN(C2CCOCC2)CC1 | – | 101 | – | > 10000 | 88 | 77 | – | – | – | – | CLH (Liver microsomes): 0.5 mL/min/g; clearance [14]: 68 mL/min/kg; EC50 [15]: > 10000 nM; half-life [16]: 0.5 h
Cc1cc2c(cc1F)[nH]c(=O)n2C1CCN(C2CCOCC2)CC1 | – | 94 | 12600 | – | 71 | 71 | 501 | 58 | – | 0.6 | Activity (Rattus norvegicus [17]): inactive; Activity (Rattus norvegicus [18]): inactive; fold change (FC) (Rattus norvegicus [19]): 3; Activity (Rattus norvegicus [20]): Dose-dependent effect

— ChEMBL document CHEMBL2146410, “Novel N-Substituted Benzimidazolones as Potent, Selective, CNS-Penetrant, and Orally Active M1 mAChR Agonists” (ACS Med Chem Lett, 2010)
